Active and inactive are the calls of the source. The calls are words filed in the database; no cut-off is given here.
Tests used:
[1] = Chemical stability in phosphate buffer at pH 7 after 1 hr; format: physicochemical; settings: pH 7, 1 h
[2] = Chemical stability in phosphate buffer at pH 7; format: physicochemical
Outline: (§1)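 The ligand was held at 5×10−5 M in 10−2 M phosphate buffer, pH 7, at 37 °C and constant ionic strength. Degradation was followed as the change in absorbance at 345 nm. First-order kinetics were taken from ln(At/A0) versus time.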

[3] = Cytotoxicity against african green monkey Vero cells at 5 uM; format: cell-based; settings: chlorocebus sabaeus, read-out: INH
[4] = Cytotoxicity against african green monkey Vero cells at 10 uM; format: cell-based; settings: chlorocebus sabaeus, read-out: INH
[5] = Protonation constant, pKa by spectrophotometric method; format: physicochemical
Outline: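 Aqueous ligand solutions (2.5×10−5 M) were titrated spectrophotometrically, adjusting pH from 1 to 11 with concentrated NaOH or HCl. The UV absorbance maximum (320–365 nm) was followed versus pH. Protonation constants were computed from the spectral data.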

[6] = Cytotoxicity against african green monkey Vero cells at 800 uM; format: cell-based; settings: chlorocebus sabaeus, read-out: INH
Outline: (§2)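 Vero cells (African green monkey kidney) were grown in MEM with 10% heat-inactivated FCS at 37 °C in 5% CO2. Cells were seeded at 4×10^4 cells/well and grown 72 h with a range of compound concentrations. They were then methanol-fixed, stained with crystal violet, and the dye was extracted into acidic isopropanol and read at 540 nm. Survival is % of untreated control, mean ± SD of 3 experiments, each in triplicate.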

[7] = test system: Vero; assay: Cytotoxicity against african green monkey Vero cells at 400 uM; format: cell-based; settings: chlorocebus sabaeus; outline: as §2
[8] = Octanol-water partition coefficient, log P after 4 hrs by shake flask method; format: physicochemical
Outline: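 Shake-flask method at pH 7.0 (phosphate buffer). Water presaturated with n-octanol was mixed with the ligand or the Fe:L 1:3 system (10−4 M stock) and shaken at 37 °C for 4 h. After phase separation, aqueous concentration was measured spectrophotometrically. Log P is the log of the octanol/water concentration ratio.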

[9] = Chemical stability in phosphate buffer at pH 7 after 8 hrs; format: physicochemical; outline: as §1
[10] = Amount of free iron in Fe3+/ligand system at pH 2; settings: buffer
[11] = Protonation constant, pKa by potentiometric method; format: physicochemical
Outline: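 Potentiometric titration of 3×10−3 M ligand in water at 25.0 °C, ionic strength 0.1 M (NaNO3), under nitrogen. The titrant was 1×10−2 M NaOH, over pH 2–10, with 600–720 s per point. At least 10 titrations of 40 points each were run, and constants were refined by least squares.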

[12] = test system: Liver microsomes; assay: Antioxidant activity against ferric ion (Fe3+-ADP)-induced lipid peroxidation in rat liver microsomes; settings: Microsome
[13] = Cytotoxicity against african green monkey Vero cells at 600 uM; format: cell-based; settings: chlorocebus sabaeus, read-out: INH; outline: as §2
[14] = test system: Liver microsomes; assay: Antioxidant activity against ferric ion (Fe3+-ADP)-induced lipid peroxidation in rat liver microsomes after 30 mins; settings: Microsome
[15] = test system: Vero; assay: Cytotoxicity against african green monkey Vero cells; format: cell-based; settings: Chlorocebus sabaeus; outline: as §2

Row | SMILES | Stability [1] | half-life [2] [h] | cytotoxicity at 5 µM [3] [%] | cytotoxicity at 10 µM [4] [%] | pKa [5] | cytotoxicity at 800 µM [6] [%] | Activity [7] [%] | logP at 4 h [8] | Degradation % at 8 h [9] [%] | Activity [10] [%] | pKa [11] | Activity [12] | cytotoxicity at 600 µM [13] [%] | Activity [14] | IC50 [15] [µM]
1 | COc1cc(/C=C/C(=O)CC(=O)/C=C/c2ccc(O)c(OC)c2)ccc1O [CURCUMIN] | Unstable | 0.167 | 10 | 20 | – | – | – | – | – | – | – | – | – | – | –
2 | CC(=O)/C=C(O)/C=C/c1ccc(O[C@@H]2O[C@H](CO)[C@@H](O)[C@H](O)[C@H]2O)c(O)c1 | – | > 100 | – | – | 8.03 | 20 | 10 | 0.32 | < 10 | 20 | 8.03 | inactive | – | – | –
3 | O=C(O)[C@H](O)[C@@H](O)[C@H](O)[C@H](O)CO [GLUCONIC ACID] | – | – | – | – | – | – | – | – | – | 60 | – | – | – | – | –
4 | CC(=O)/C=C(O)/C=C/c1ccc(O[C@@H]2O[C@H](CO)[C@@H](O)[C@H](O)[C@H]2O)cc1 | – | > 100 | – | – | 9.22 | 40 | – | 0.39 | < 10 | 30 | 9.26 | inactive | 2 | – | –
5 | COc1cc(/C=C/C(O)=C/C(C)=O)ccc1O[C@@H]1O[C@H](CO)[C@@H](O)[C@H](O)[C@H]1O | – | > 100 | – | – | 8.73 | 65 | – | 0.13 | < 10 | 40 | 8.75 | – | 40 | Active | 700
